Test results as given in ChEMBL document CHEMBL1122605, “Synthesis and evaluation of radioiodinated (E)-18-iodo-17-octadecenoic acid as a model iodoalkenyl fatty acid for myocardial imaging” (J Med Chem, 1984).
Several values for one entry are separate records, joined by “and”; a condition that tells them apart may be missing. Equal entries are not always repeated.

Tests used:
Rattus norvegicus [1] = assay: Distribution of the [125I]-labeled compound in heart tissue of female Fischer 344 rat 120 min after intravenous administration. Value in the parentheses is ratio of distribution in heart and blood; assay type: ADME, organism-based; conditions: in vivo, 2 h
Outline: (§1)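 Radioiodinated ([125I]) fatty acid formulated in 6% bovine serum albumin solution (10% EtOH), passed through a 0.22-µm filter, injected into a lateral tail vein of female Fischer 344 rats. Tissues taken at set times post-injection; radioactivity expressed as percent injected dose/g tissue (mean, range), with heart:blood ratio calculated from heart and blood values.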

Rattus norvegicus [2] = assay: Distribution of the [125I]-labeled compound in heart tissue of female Fischer 344 rat 5 min after intravenous administration. Value in the parentheses is ratio of distribution in heart and blood; assay type: ADME, organism-based; conditions: in vivo; outline: as §1
Rattus norvegicus [3] = assay: Distribution of the [125I]-labeled compound in blood of female Fischer 344 rat 1 hr after intravenous administration.; assay type: ADME, organism-based; conditions: in vivo
Outline: (§2)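 Tissues were sampled at the stated times after injection. Radioactivity is expressed as mean (range) percent injected dose/g tissue. Heart:blood ratios were calculated from these tissue values.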

Rattus norvegicus [4] = assay: Ratio of the distribution of [125I]-labeled compound in heart/blood of female Fischer 344 rat 1 hr after intravenous administration.; assay type: ADME, organism-based; conditions: other tissue; outline: as §2
Rattus norvegicus [5] = assay: Distribution of the [125I]-labeled compound in blood of female Fischer 344 rat 5 min after intravenous administration.; assay type: ADME, organism-based; conditions: in vivo; outline: as §2
Rattus norvegicus [6] = assay: Distribution of the [125I]-labeled compound in thyroid of female Fischer 344 rat 1 hr after intravenous administration.; assay type: ADME, organism-based, Thyroid gland; conditions: in vivo; outline: as §2
Rattus norvegicus [7] = assay: Distribution of the [125I]-labeled compound in blood of female Fischer 344 rat 2 hr after intravenous administration.; assay type: ADME, organism-based; conditions: in vivo; outline: as §2
Rattus norvegicus [8] = assay: Distribution of the [125I]-labeled compound in thyroid of female Fischer 344 rat 1 day after intravenous administration.; assay type: ADME, organism-based, Thyroid gland; conditions: in vivo, 24 h; outline: as §2
Rattus norvegicus [9] = assay: Distribution of the [125I]-labeled compound in blood of female Fischer 344 rat 4 hr after intravenous administration.; assay type: ADME, organism-based; conditions: in vivo; outline: as §2
Rattus norvegicus [10] = assay: Distribution of the [125I]-labeled compound in lungs of female Fischer 344 rat 30 min after intravenous administration.; assay type: ADME, organism-based, Lung; conditions: in vivo, 0.5 h; outline: as §2
Rattus norvegicus [11] = assay: Distribution of the [125I]-labeled compound in blood of female Fischer 344 rat 30 min after intravenous administration.; assay type: ADME, organism-based; conditions: in vivo, 0.5 h; outline: as §2
Rattus norvegicus [12] = assay: Distribution of the [125I]-labeled compound in thyroid of female Fischer 344 rat 5 min after intravenous administration.; assay type: ADME, organism-based, Thyroid gland; conditions: in vivo; outline: as §2
Rattus norvegicus [13] = assay: Distribution of the [125I]-labeled compound in kidney of female Fischer 344 rat 4 hr after intravenous administration.; assay type: ADME, organism-based; conditions: in vivo; outline: as §2
Rattus norvegicus [14] = assay: Ratio of the distribution of [125I]-labeled compound in heart/blood of female Fischer 344 rat 4 hr after intravenous administration.; assay type: ADME, organism-based; conditions: other tissue; outline: as §2
Rattus norvegicus [15] = assay: Distribution of the [125I]-labeled compound in thyroid of female Fischer 344 rat 2 hr after intravenous administration.; assay type: ADME, organism-based, Thyroid gland; conditions: in vivo; outline: as §2
Rattus norvegicus [16] = assay: Ratio of the distribution of [125I]-labeled compound in heart/blood of female Fischer 344 rat 5 min after intravenous administration.; assay type: ADME, organism-based; conditions: in vivo; outline: as §2
Rattus norvegicus [17] = assay: Distribution of the [125I]-labeled compound in heart tissue of female Fischer 344 rat 5 min after intravenous administration.; assay type: ADME, organism-based; conditions: in vivo; outline: as §2
Rattus norvegicus [18] = assay: Distribution of the [125I]-labeled compound in heart tissue of female Fischer 344 rat 1 hr after intravenous administration.; assay type: ADME, organism-based; conditions: in vivo; outline: as §2
Rattus norvegicus [19] = assay: Distribution of the [125I]-labeled compound in kidney of female Fischer 344 rat 1 hr after intravenous administration.; assay type: ADME, organism-based; conditions: in vivo; outline: as §2
Rattus norvegicus [20] = assay: Distribution of the [125I]-labeled compound in liver of female Fischer 344 rat 5 min after intravenous administration.; assay type: ADME, organism-based; conditions: in vivo; outline: as §2
Rattus norvegicus [21] = assay: Ratio of the distribution of [125I]-labeled compound in heart/blood of female Fischer 344 rat 1 day after intravenous administration.; assay type: ADME, organism-based; conditions: other tissue, 24 h; outline: as §2
Rattus norvegicus [22] = assay: Distribution of the [125I]-labeled compound in thyroid of female Fischer 344 rat 4 hr after intravenous administration.; assay type: ADME, organism-based, Thyroid gland; conditions: in vivo; outline: as §2
Rattus norvegicus [23] = assay: Distribution of the [125I]-labeled compound in liver of female Fischer 344 rat 1 hr after intravenous administration.; assay type: ADME, organism-based; conditions: in vivo; outline: as §2
Rattus norvegicus [24] = assay: Distribution of the [125I]-labeled compound in blood of female Fischer 344 rat 1 day after intravenous administration.; assay type: ADME, organism-based; conditions: in vivo, 24 h; outline: as §2
Rattus norvegicus [25] = assay: Ratio of the distribution of [125I]-labeled compound in heart/blood of female Fischer 344 rat 2 hr after intravenous administration.; assay type: ADME, organism-based; conditions: other tissue; outline: as §2
Rattus norvegicus [26] = assay: Distribution of the [125I]-labeled compound in liver of female Fischer 344 rat 30 min after intravenous administration.; assay type: ADME, organism-based; conditions: in vivo, 0.5 h; outline: as §2
Rattus norvegicus [27] = assay: Distribution of the [125I]-labeled compound in heart tissue of female Fischer 344 rat 30 min after intravenous administration.; assay type: ADME, organism-based; conditions: in vivo, 0.5 h; outline: as §2
Rattus norvegicus [28] = assay: Distribution of the [125I]-labeled compound in lungs of female Fischer 344 rat 5 min after intravenous administration.; assay type: ADME, organism-based, Lung; conditions: in vivo; outline: as §2
Rattus norvegicus [29] = assay: Distribution of the [125I]-labeled compound in heart tissue of female Fischer 344 rat 2 hr after intravenous administration.; assay type: ADME, organism-based; conditions: in vivo; outline: as §2
Rattus norvegicus [30] = assay: Distribution of the [125I]-labeled compound in lungs of female Fischer 344 rat 1 hr after intravenous administration.; assay type: ADME, organism-based, Lung; conditions: in vivo; outline: as §2
Rattus norvegicus [31] = assay: Distribution of the [125I]-labeled compound in heart tissue of female Fischer 344 rat 1 day after intravenous administration.; assay type: ADME, organism-based; conditions: in vivo, 24 h; outline: as §2
Rattus norvegicus [32] = assay: Distribution of the [125I]-labeled compound in kidney of female Fischer 344 rat 1 day after intravenous administration.; assay type: ADME, organism-based; conditions: in vivo, 24 h; outline: as §2
Rattus norvegicus [33] = assay: Distribution of the [125I]-labeled compound in thyroid of female Fischer 344 rat 30 min after intravenous administration.; assay type: ADME, organism-based, Thyroid gland; conditions: in vivo, 0.5 h; outline: as §2
Rattus norvegicus [34] = assay: Distribution of the [125I]-labeled compound in kidney of female Fischer 344 rat 30 min after intravenous administration.; assay type: ADME, organism-based; conditions: in vivo, 0.5 h; outline: as §2
Rattus norvegicus [35] = assay: Distribution of the [125I]-labeled compound in liver of female Fischer 344 rat 4 hr after intravenous administration.; assay type: ADME, organism-based; conditions: in vivo; outline: as §2
Rattus norvegicus [36] = assay: Distribution of the [125I]-labeled compound in kidney of female Fischer 344 rat 2 hr after intravenous administration.; assay type: ADME, organism-based; conditions: in vivo; outline: as §2
Rattus norvegicus [37] = assay: Distribution of the [125I]-labeled compound in liver of female Fischer 344 rat 1 day after intravenous administration.; assay type: ADME, organism-based; conditions: in vivo, 24 h; outline: as §2
Rattus norvegicus [38] = assay: Distribution of the [125I]-labeled compound in heart tissue of female Fischer 344 rat 4 hr after intravenous administration.; assay type: ADME, organism-based; conditions: in vivo; outline: as §2
Rattus norvegicus [39] = assay: Distribution of the [125I]-labeled compound in lungs of female Fischer 344 rat 1 day after intravenous administration.; assay type: ADME, organism-based, Lung; conditions: in vivo, 24 h; outline: as §2
Rattus norvegicus [40] = assay: Distribution of the [125I]-labeled compound in kidney of female Fischer 344 rat 5 min after intravenous administration.; assay type: ADME, organism-based; conditions: in vivo; outline: as §2
Rattus norvegicus [41] = assay: Distribution of the [125I]-labeled compound in liver of female Fischer 344 rat 2 hr after intravenous administration.; assay type: ADME, organism-based; conditions: in vivo; outline: as §2

## O=C(O)CCCCC[Te]CCCCCCCCC/C=C/I
Rattus norvegicus [1]
  Injected dose/g tissue: 2.9%
Rattus norvegicus [2]
  Injected dose/g tissue: 3.5%

## O=C(O)CCCCCCCCCCC[Te]CCC/C=C/I
Rattus norvegicus [1]
  Injected dose/g tissue: 1%
Rattus norvegicus [2]
  Injected dose/g tissue: 1.5%

## O=C(O)CCC[Te]CCCCCCCCCCC/C=C/I
Rattus norvegicus [1]
  Injected dose/g tissue: 3.6%
Rattus norvegicus [2]
  Injected dose/g tissue: 3.9%

## O=C(O)CCCCCCC[Te]CCCCCCC/C=C/I
Rattus norvegicus [1]
  Injected dose/g tissue: 3.9%
Rattus norvegicus [2]
  Injected dose/g tissue: 4.8%

## O=C(O)CCCCCCCCCCCCCCC/C=C/I
Rattus norvegicus [3]
  Injected dose/g tissue: 0.28%
Rattus norvegicus [4]
  Heart/blood ratio: 7.6
Rattus norvegicus [5]
  Injected dose/g tissue: 0.3%
Rattus norvegicus [6]
  Injected dose/g tissue: 27.18%
Rattus norvegicus [7]
  Injected dose/g tissue: 0.28%
Rattus norvegicus [8]
  Injected dose/g tissue: 350%
Rattus norvegicus [9]
  Injected dose/g tissue: 0.27%
Rattus norvegicus [10]
  Injected dose/g tissue: 1.03%
Rattus norvegicus [11]
  Injected dose/g tissue: 0.4%
Rattus norvegicus [12]
  Injected dose/g tissue: 9.29%
Rattus norvegicus [13]
  Injected dose/g tissue: 0.55%
Rattus norvegicus [14]
  Heart/blood ratio: 3.5
Rattus norvegicus [15]
  Injected dose/g tissue: 61%
Rattus norvegicus [16]
  ratio: 10.6 and 6.7
Rattus norvegicus [17]
  Injected dose/g tissue: 3.17%
Rattus norvegicus [18]
  Injected dose/g tissue: 2.09%
Rattus norvegicus [19]
  Injected dose/g tissue: 0.62%
Rattus norvegicus [20]
  Injected dose/g tissue: 8.65%
Rattus norvegicus [21]
  Heart/blood ratio: 4.8
Rattus norvegicus [22]
  Injected dose/g tissue: 153%
Rattus norvegicus [23]
  Injected dose/g tissue: 4.83%
Rattus norvegicus [24]
  Injected dose/g tissue: 0.07%
Rattus norvegicus [25]
  Heart/blood ratio: 6.6
Rattus norvegicus [26]
  Injected dose/g tissue: 7.81%
Rattus norvegicus [27]
  Injected dose/g tissue: 2.69%
Rattus norvegicus [28]
  Injected dose/g tissue: 1.02%
Rattus norvegicus [29]
  Injected dose/g tissue: 1.72%
Rattus norvegicus [30]
  Injected dose/g tissue: 0.82%
Rattus norvegicus [31]
  Injected dose/g tissue: 0.32%
Rattus norvegicus [32]
  Injected dose/g tissue: 0.32%
Rattus norvegicus [33]
  Injected dose/g tissue: 20.88%
Rattus norvegicus [34]
  Injected dose/g tissue: 0.7%
Rattus norvegicus [35]
  Injected dose/g tissue: 3.08%
Rattus norvegicus [36]
  Injected dose/g tissue: 0.63%
Rattus norvegicus [37]
  Injected dose/g tissue: 0.6%
Rattus norvegicus [38]
  Injected dose/g tissue: 0.94%
Rattus norvegicus [39]
  Injected dose/g tissue: 0.59%
Rattus norvegicus [40]
  Injected dose/g tissue: 0.82%
Rattus norvegicus [41]
  Injected dose/g tissue: 4.04%

## O=C(O)CCCCCCCCC[Te]CCCCC/C=C/I
Rattus norvegicus [1]
  Injected dose/g tissue: 3.8%
Rattus norvegicus [2]
  Injected dose/g tissue: 3.1%
